Laboratory results: ChEMBL document CHEMBL1142636 (2000)

Experiments:
[1] = test system: SNB-75; test: Growth inhibition of human SNB75 cells; assay type: functional; conditions: read-out: pLC50 (the source's name) (converted)
Method in brief: (§1)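 Tested at the NCI in its human disease-oriented in vitro screen of 60 tumour cell lines, following the Monks et al. methods. Activity is expressed as GI50, given as log molar values.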

[2] = test system: SF-268; test: Growth inhibition of human SF268 cells; assay type: functional; method in brief: as §1
[3] = test system: PC-3; test: Growth inhibition of human PC3 cells; assay type: functional; conditions: read-out: pLC50 (the source's name) (converted)
[4] = test system: COLO 205; test: Growth inhibition of human COLO205 cells; assay type: functional
[5] = test system: HCT-15; test: Growth inhibition of human HCT15 cells; assay type: functional; conditions: read-out: pLC50 (the source's name) (converted)
[6] = test system: U-251; test: Growth inhibition of human U251 cells; assay type: functional; conditions: read-out: pLC50 (the source's name) (converted); method in brief: as §1
[7] = test system: DMS-273; test: Growth inhibition of human DMS273 cells; assay type: functional
[8] = test system: HOP-18; test: Growth inhibition of human HOP18 cells; assay type: functional; conditions: read-out: pLC50 (the source's name) (converted)
[9] = test system: CCRF-CEM; test: Growth inhibition of human CCRF-CEM cells; assay type: functional
[10] = test system: SF-539; test: Growth inhibition of human SF539 cells; assay type: functional; conditions: read-out: pLC50 (the source's name) (converted); method in brief: as §1
[11] = test system: K562; test: Growth inhibition of human K562 cells; assay type: functional
[12] = test system: RXF 393; test: Growth inhibition of human […] cells; assay type: functional; conditions: read-out: pLC50 (the source's name) (converted)
[13] = test system: T47D; test: Growth inhibition of human T47D cells; assay type: functional; method in brief: as §1
[14] = test system: MDA-MB-435; test: Growth inhibition of human MDA-MB-435 cells; assay type: functional
[15] = test system: MDA-N; test: Growth inhibition of human MDA-N cells; assay type: functional; conditions: read-out: pLC50 (the source's name) (converted)
[16] = test system: MDA-MB-231; test: Growth inhibition of human MDA-MB-231 cells; assay type: functional; conditions: read-out: pLC50 (the source's name) (converted)
[17] = test system: XF498; test: Growth inhibition of human XF498 cells; assay type: functional; conditions: read-out: pLC50 (the source's name) (converted); method in brief: as §1
[18] = test system: MCF7; test: Growth inhibition of human MCF7 cells; assay type: functional; conditions: read-out: pLC50 (the source's name) (converted)
[19] = Growth inhibition of human RPMI8266 cells; assay type: functional; conditions: read-out: pLC50 (the source's name) (converted)
[20] = Growth inhibition of human OVACR8 cells; assay type: functional; conditions: read-out: pLC50 (the source's name) (converted)
[21] = test system: IGROV-1; test: Growth inhibition of human IGROV1 cells; assay type: functional; conditions: read-out: pLC50 (the source's name) (converted)
[22] = Growth inhibition of human OVACR5 cells; assay type: functional; conditions: read-out: pLC50 (the source's name) (converted)
[23] = test system: NCI-H522; test: Growth inhibition of human NCI-H522 cells; assay type: functional; conditions: read-out: pLC50 (the source's name) (converted)
[24] = test system: Malme-3M; test: Growth inhibition of human MALME-3M cells; assay type: functional; conditions: read-out: pLC50 (the source's name) (converted)
[25] = test system: UO-31; test: Growth inhibition of human UO31 cells; assay type: functional; conditions: read-out: pLC50 (the source's name) (converted); method in brief: as §1
[26] = test system: UACC-257; test: Growth inhibition of human UACC257 cells; assay type: functional; conditions: read-out: pLC50 (the source's name) (converted); method in brief: as §1
[27] = test system: ACHN; test: Growth inhibition of human ACHN cells; assay type: functional; conditions: read-out: pLC50 (the source's name) (converted)
[28] = test system: DU-145; test: Growth inhibition of human DU145 cells; assay type: functional; conditions: read-out: pLC50 (the source's name) (converted)
[29] = test system: SK-MEL-28; test: Growth inhibition of human SK-MEL-28 cells; assay type: functional; conditions: read-out: pLC50 (the source's name) (converted); method in brief: as §1
[30] = Growth inhibition of human […] cells; assay type: functional; conditions: read-out: pLC50 (the source's name) (converted)
[31] = test system: M14; test: Growth inhibition of human M14 cells; assay type: functional; conditions: read-out: pLC50 (the source's name) (converted)
[32] = test system: Hs-578T; test: Growth inhibition of human HS578T cells; assay type: functional; conditions: read-out: pLC50 (the source's name) (converted)
[33] = test system: UACC-62; test: Growth inhibition of human UACC62 cells; assay type: functional; conditions: read-out: pLC50 (the source's name) (converted); method in brief: as §1
[34] = test system: HOP-92; test: Growth inhibition of human HOP92 cells; assay type: functional; conditions: read-out: pLC50 (the source's name) (converted)
[35] = Growth inhibition of human OVACR4 cells; assay type: functional; conditions: read-out: pLC50 (the source's name) (converted)
[36] = test system: KM-20L2; test: Growth inhibition of human KM20L2 cells; assay type: functional; conditions: read-out: pLC50 (the source's name) (converted)
[37] = test system: MOLT-4; test: Growth inhibition of human MOLT4 cells; assay type: functional
[38] = test system: NCI-H460; test: Growth inhibition of human NCI-H460 cells; assay type: functional
[39] = test system: SK-MEL-5; test: Growth inhibition of human SK-MEL-5 cells; assay type: functional; conditions: read-out: pLC50 (the source's name) (converted); method in brief: as §1
[40] = Growth inhibition of human LXFL529 cells; assay type: functional; conditions: LXFL 529
[41] = test system: A549; test: Growth inhibition of human A549 cells; assay type: functional
[42] = test system: SK-OV-3; test: Growth inhibition of human SK-OV-3 cells; assay type: functional; conditions: read-out: pLC50 (the source's name) (converted); method in brief: as §1
[43] = test system: A498; test: Growth inhibition of human A498 cells; assay type: functional; conditions: read-out: pLC50 (the source's name) (converted)
[44] = test system: SK-MEL-2; test: Growth inhibition of human SK-MEL-2 cells; assay type: functional; conditions: read-out: pLC50 (the source's name) (converted); method in brief: as §1
[45] = test system: KM12; test: Growth inhibition of human KM12 cells; assay type: functional; conditions: read-out: pLC50 (the source's name) (converted)
[46] = test system: SW-620; test: Growth inhibition of human SW620 cells; assay type: functional; method in brief: as §1
[47] = test system: SF-295; test: Growth inhibition of human SF295 cells; assay type: functional; conditions: read-out: pLC50 (the source's name) (converted); method in brief: as §1
[48] = test system: NCI-H322M; test: Growth inhibition of human NCI-H322M cells; assay type: functional
[49] = test system: SN12C; test: Growth inhibition of human SN12C cells; assay type: functional; conditions: read-out: pLC50 (the source's name) (converted); method in brief: as §1
[50] = test system: HOP-62; test: Growth inhibition of human HOP62 cells; assay type: functional
[51] = test system: HCT-116; test: Growth inhibition of human HCT116 cells; assay type: functional; conditions: read-out: pLC50 (the source's name) (converted)
[52] = test system: BT-549; test: Growth inhibition of human BT549 cells; assay type: functional
[53] = test system: HCC 2998; test: Growth inhibition of human HCC2998 cells; assay type: functional
[54] = test system: CAKI-1; test: Growth inhibition of human CAKI1 cells; assay type: functional; conditions: read-out: pLC50 (the source's name) (converted)
[55] = test system: DLD-1; test: Growth inhibition of human DLD1 cells; assay type: functional
[56] = test system: NCI-H226; test: Growth inhibition of human NCI-H226 cells; assay type: functional
[57] = Growth inhibition of human MCF7/ADR-RES cells; assay type: functional; conditions: NCI/ADR-RES, read-out: pLC50 (the source's name) (converted)
[58] = test system: M19-MEL; test: Growth inhibition of human M19-MEL cells; assay type: functional; conditions: read-out: pLC50 (the source's name) (converted)
[59] = test system: NCI-H23; test: Growth inhibition of human NCI-H23 cells; assay type: functional
[60] = Growth inhibition of human DMS144 cells; assay type: functional
[61] = test system: HT-29; test: Growth inhibition of human HT29 cells; assay type: functional
[62] = test system: LOX IMVI; test: Growth inhibition of human LOX IMVI cells; assay type: functional; conditions: read-out: pLC50 (the source's name) (converted)
[63] = test system: SR; test: Growth inhibition of human SR cells; assay type: functional; method in brief: as §1
[64] = Growth inhibition of human HL60(TB) cells; assay type: functional, HL-60(TB); conditions: HL-60, read-out: pLC50 (the source's name) (converted)
[65] = test system: SNB-19; test: Growth inhibition of human SNB19 cells; assay type: functional; conditions: read-out: pLC50 (the source's name) (converted); method in brief: as §1
[66] = test system: 786-0; test: Growth inhibition of human 786-0 cells; assay type: functional; conditions: read-out: pLC50 (the source's name) (converted)
[67] = test system: EKVX; test: Growth inhibition of human EKVX cells; assay type: functional; conditions: read-out: pLC50 (the source's name) (converted)
[68] = test system: TK-10; test: Growth inhibition of human TK10 cells; assay type: functional; conditions: read-out: pLC50 (the source's name) (converted); method in brief: as §1

Cc1cc2c3ccccc3n3c2c2c1O[C@@]1(C)CC[C@H]([C@@H]2C1)C3(C)C
> 25.1 µM: CC50 [1] | LC50 [2] | CC50 [3] | LC50 [4] | CC50 [5] | CC50 [6] | LC50 [7] | CC50 [8] | LC50 [9] | CC50 [10] | LC50 [11] | CC50 [12] | LC50 [13] | LC50 [14] | CC50 [15] | CC50 [16] | CC50 [17] | CC50 [18] | CC50 [19] | CC50 [20] | CC50 [21] | CC50 [22] | CC50 [23] | CC50 [24] | CC50 [25] | CC50 [26] | CC50 [27] | CC50 [28] | CC50 [29] | CC50 [30] | CC50 [31] | CC50 [32] | CC50 [33] | CC50 [34] | CC50 [35] | CC50 [36] | LC50 [37] | LC50 [38] | CC50 [39] | LC50 [40] | LC50 [41] | CC50 [42] | CC50 [43] | CC50 [44] | CC50 [45] | LC50 [46] | CC50 [47] | LC50 [48] | CC50 [49] | LC50 [50] | CC50 [51] | LC50 [52] | LC50 [53] | CC50 [54] | LC50 [55] | LC50 [56] | CC50 [57] | CC50 [58] | LC50 [59] | LC50 [60] | LC50 [61] | CC50 [62] | LC50 [63] | CC50 [64] | CC50 [65] | CC50 [66] | CC50 [67] | CC50 [68]
